Test results reported in ChEMBL document CHEMBL4196141, “Improved Antibacterial Activity of the Marine Peptide N6 against Intracellular Salmonella Typhimurium by Conjugating with the Cell-Penetrating Peptide Tat11 via a Cleavable Linker” (J Med Chem, 2018).
Values after ≈ are worked out from the molar mass of the structure shown. Active and inactive are the calls of the source. The calls are words filed in the database; no cut-off is given here. Positions of bridges follow the written chain, without caps; N, C: chain ends. Residues, ends and D or L forms follow the SMILES beside them.

Experiments:
Salmonella typhimurium [1] = experiment: Antibacterial activity against Salmonella typhimurium ATCC 14028 incubated for 16 to 18 hrs at pH 7.2 by broth microdilution method; type: functional, Salmonella enterica subsp. enterica serovar Typhimurium; details: Salmonella enterica
Procedure, shortened: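 Broth microdilution in MH broth. S. Typhimurium ATCC14028 was grown overnight at 37 °C to semi-log phase, pelleted, and diluted to OD600 0.01; final inoculum was 5 × 10^5 CFU/mL. Plates were incubated 16–18 h at 37 °C. MIC is the lowest peptide concentration with no visible growth. Data are in duplicate from at least two independent experiments.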

Salmonella typhimurium [2] = experiment: Antibacterial activity against Salmonella typhimurium ATCC 14028 assessed as time duration for reduction in growth using cathepsin B pre-treated compound at 1 to 2 MIC incubated for 1 to 24 hrs by time kill assay; type: functional, Salmonella enterica subsp. enterica serovar Typhimurium
Procedure, shortened: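 Time-kill of cathepsin B-pretreated peptide (1 h, 37 °C, pH 5 buffer). Mid-log S. Typhimurium at 10^5 CFU/mL was exposed to 1× and 2× MIC at 37 °C with shaking at 250 rpm. Samples were taken every 2 h, serially diluted and plate-counted. N6 and ciprofloxacin served as controls.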

[3] = Drug uptake in mouse RAW264.7 using FITC-labeled compound at 5 uM incubated for 2 hrs by flow cytometry; type: ADME, cell-based; details: raw264.7, 2 h
Procedure, shortened: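 Confluent RAW264.7 cells were resuspended in PBS and incubated at 37 °C with 5 µM FITC-labeled peptide. Samples taken at 0.5 h and 2 h were quenched with 0.4% Trypan blue for extracellular fluorescence. Uptake (percent internalized cells) was read by flow cytometry, with free FITC as negative control.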

[4] = Drug internalization in mouse RAW264.7 using FITC-labeled compound at 2 uM incubated for 2 hrs at 4 degC by flow cytometry; type: ADME, cell-based; details: raw264.7, 2 h
Salmonella typhimurium [5] = experiment: Bactericidal activity against 2 hrs-gentamicin pre-exposed Salmonella typhimurium ATCC 14028 assessed as reduction colony forming units at 50 uM incubated for 10 hrs relative to marine peptide N6; type: functional, Salmonella enterica subsp. enterica serovar Typhimurium; design: scale not given: the % may be the effect or the level left
Procedure, shortened: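 Macrophage protection assay. RAW264.7 cells (5 × 10^4/well, 24 h) were infected with S. Typhimurium ATCC14028 at MOI 10 for 1 h in DMEM/10% FBS, exposed to 100 µg/mL gentamicin for 2 h at 37 °C, and PBS-washed. Peptides in DMEM/10% FBS were added for 10 h. Cells were lysed with 0.1% Triton X-100 and CFU plated; log10 CFU reduction versus untreated cells. Three replicates; two independent experiments; one-way ANOVA with Tukey.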

Salmonella typhimurium [6] = experiment: Antibacterial activity against Salmonella typhimurium ATCC 14028 infected in ICR mouse model of peritonitis assessed as reduction colony forming units in total peritoneal fluids at 1 umol/kg, ip dosed at 2 hrs post infection and measured after 10 hrs post dose; type: functional, Salmonella enterica subsp. enterica serovar Typhimurium
Procedure, shortened: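 Six-week-old female ICR mice (six per group) received ip S. Typhimurium ATCC14028 (5 × 10^5 CFU, 0.5 mL). Peptide was given ip 2 h post-infection and mice were killed 10 h after treatment. Peritoneum was lavaged with 5 mL ice-cold PBS and total CFU counted. For intracellular CFU, pelleted cells were treated with 100 µg/mL gentamicin for 1 h at 37 °C, washed, lysed and plated. PBS served as negative control, ciprofloxacin as positive.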

Salmonella typhimurium [7] = experiment: Antibacterial activity against Salmonella typhimurium ATCC 14028 infected in ICR mouse model of peritonitis assessed as reduction colony forming units in spleen at 1 to 2 umol/kg, ip dosed at 2 hrs post infection and measured after 10 hrs post dose relative to marine peptide N6; type: functional, Salmonella enterica subsp. enterica serovar Typhimurium; design: scale not given: the % may be the effect or the level left
Procedure, shortened: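 Female ICR mice, six weeks old (six per group), were infected ip with S. Typhimurium ATCC14028 (5 × 10^5 CFU, 0.5 mL). Peptide was given ip at 1, 1.5 or 2 µmol/kg 2 h post-infection. Mice were killed 10 h after treatment, and kidneys and spleens were homogenized in sterile PBS for CFU counts of translocated bacteria. PBS-treated mice served as negative control, ciprofloxacin-treated mice as positive.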

Salmonella typhimurium [8] = experiment: Antibacterial activity against Salmonella typhimurium ATCC 14028 assessed as microbial inhibition zone pretreated for 1 hr at 4 to 100 degC by inhibition zone assay; details: Salmonella enterica subsp. enterica serovar Typhimurium
Salmonella typhimurium [9] = experiment: Antibacterial activity against Salmonella typhimurium ATCC 14028 infected in ICR mouse model of peritonitis assessed as mouse survival at 1 umol/kg, ip dosed at 0.5 and 8 hrs post infection and measured daily for 7 days
Salmonella typhimurium [10] = experiment: Antibacterial activity against Salmonella typhimurium ATCC 14028 infected in ICR mouse model of peritonitis assessed as mouse survival at 2 umol/kg, ip dosed at 0.5 and 8 hrs post infection and measured daily for 7 days

| SMILES | MIC (Salmonella typhimurium [1]) [µM] | Time (Salmonella typhimurium [2]) | Drug uptake [3] [%] | Drug uptake [4] | Activity (Salmonella typhimurium [5]) [%] | Activity (Salmonella typhimurium [6]) [log10CFU] | Activity (Salmonella typhimurium [7]) [%] | Activity (Salmonella typhimurium [8]) | Activity (Salmonella typhimurium [9]) [%] | Activity (Salmonella typhimurium [10]) [%] |
| --- | --- | --- | --- | --- | --- | --- | --- | --- | --- | --- |
| CC(C)[C@@H]1NC(=O)CNC(=O)[C@H](CC(N)=O)NC(=O)[C@H](CCCNC(=N)N)NC(=O)[C@H](Cc2ccc(O)cc2)NC(=O)[C@H](C(C)C)NC(=O)[C@@H](NC(=O)[C@@H](NC(=O)[C@H](CC(N)=O)NC(=O)[C@H](Cc2c[nH]c3ccccc23)NC(=O)[C@H](C)NC(=O)[C@H](Cc2ccccc2)NC(=O)CN)C(C)C)CSSC[C@@H](C(=O)N[C@@H](Cc2cnc[nH]2)C(=O)N[C@@H](CCCNC(=N)N)C(=O)N[C@@H](CCCNC(=N)N)C(=O)N[C@@H](C)C(=O)N[C@@H](CC(N)=O)C(N)=O)NC(=O)[C@H](C(C)C)NC(=O)[C@H](CCCNC(=N)N)NC1=O (H-GFAWNVCVYRNGVRVCHRRAN-NH2; disulfide 7-16) | 0.81 (≈ 2 µg/mL) | <=2 hr | 75.2 | Not Active | 97.6 | 3.04 | 200 | Active | 66.7 | 100 |
| CC(C)[C@H](NC(=O)CCCCCN1C(=O)CC(SC[C@H](N)C(=O)N[C@@H](Cc2ccc(O)cc2)C(=O)NCC(=O)N[C@@H](CCCNC(=N)N)C(=O)N[C@@H](CCCCN)C(=O)N[C@@H](CCCCN)C(=O)N[C@@H](CCCNC(=N)N)C(=O)N[C@@H](CCCNC(=N)N)C(=O)N[C@@H](CCC(N)=O)C(=O)N[C@@H](CCCNC(=N)N)C(=O)N[C@@H](CCCNC(=N)N)C(=O)N[C@@H](CCCNC(=N)N)C(=O)O)C1=O)C(=O)N[C@@H](CCCNC(N)=O)C(=O)Nc1ccc(COC(=O)NCC(=O)N[C@@H](Cc2ccccc2)C(=O)N[C@@H](C)C(=O)N[C@@H](Cc2c[nH]c3ccccc23)C(=O)N[C@@H](CC(N)=O)C(=O)N[C@H](C(=O)N[C@H]2CSSC[C@@H](C(=O)N[C@@H](Cc3cnc[nH]3)C(=O)N[C@@H](CCCNC(=N)N)C(=O)N[C@@H](CCCNC(=N)N)C(=O)N[C@@H](C)C(=O)N[C@@H](CC(N)=O)C(=O)O)NC(=O)[C@H](C(C)C)NC(=O)[C@H](CCCNC(=N)N)NC(=O)[C@H](C(C)C)NC(=O)CNC(=O)[C@H](CC(N)=O)NC(=O)[C@H](CCCNC(=N)N)NC(=O)[C@H](Cc3ccc(O)cc3)NC(=O)[C@H](C(C)C)NC2=O)C(C)C)cc1 (stereo partly drawn) | > 27.2 | <=2 hr | 95.8 | Not Active | 76.2 | 1.87 | 81 |  | 66.7 |  |
